This is an account of results in ChEMBL document CHEMBL3603770, “Synthesis and cytotoxic activities of 2-substituted (25R)-spirostan-1,4,6-triene-3-ones via ring-opening/elimination and 'click' strategy” (Bioorg Med Chem Lett, 2015).

Each structure is given as a SMILES string.

Assay type in all cases: functional, cell-based
The subject of test [1] is HeLa. The test can be described thus: Antiproliferative activity against human HeLa cells incubated for 48 hrs by MTT assay. Summed up: (§1)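 Human tumour cells exposed to compounds for 48 h at 37 °C; viability read by MTT. Growth inhibition (%) measured in triplicate at 5, 10, 20, 40, 80 and 160 μM; data as mean ± standard deviation. IC50 calculated from percentage inhibition of cell growth.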
In general terms: Tetrazolium dyes change colour on reduction, which living cells bring about.

Test [2] relates to HepG2. The test is described as follows: Antiproliferative activity against human HepG2 cells incubated for 48 hrs by MTT assay. To be noted: HepG2, 48 h. Summed up: as §1
A short description of test [3]: Antiproliferative activity against human CaSki cells incubated for 48 hrs by MTT assay. To be noted: Ca-Ski. The essentials:
as §1

Consider `C#CCOC1=C[C@@]2(C)C(=CC1=O)C=C[C@H]1[C@@H]3C[C@@H]4O[C@]5(CC[C@@H](C)CO5)[C@@H](C)[C@@H]4[C@@]3(C)CC[C@@H]12`, for which the IC50 (as a rule, the concentration needed to halve the response being measured) in test [1] turned out to be 57.4 µM; in test [2], 90.7 µM; in test [3] it was 23.2 µM.

Take `C[C@@H]1CC[C@@]2(OC1)O[C@H]1C[C@H]3[C@@H]4C=CC5=CC(=O)C(OCc6cn(Cc7ccc(Cn8cc(COC9=C[C@@]%10(C)C(=CC9=O)C=C[C@H]9[C@@H]%11C[C@@H]%12O[C@]%13(CC[C@@H](C)CO%13)[C@@H](C)[C@@H]%12[C@@]%11(C)CC[C@@H]9%10)nn8)cc7)nn6)=C[C@]5(C)[C@H]4CC[C@]3(C)[C@H]1[C@@H]2C`: the IC50 in test [1], in test [2] and in test [3] was greater than 100 µM throughout.

With `COC1=C[C@@]2(C)C(=CC1=O)C=C[C@H]1[C@@H]3C[C@@H]4O[C@]5(CC[C@@H](C)CO5)[C@@H](C)[C@@H]4[C@@]3(C)CC[C@@H]12`, the figures for the IC50 in test [1], in test [2] and in test [3] were greater than 100 µM, 77.1 µM and 28.5 µM, respectively.

`CCCOC1=C[C@@]2(C)C(=CC1=O)C=C[C@H]1[C@@H]3C[C@@H]4O[C@]5(CC[C@@H](C)CO5)[C@@H](C)[C@@H]4[C@@]3(C)CC[C@@H]12`: the results for the IC50 in test [1], in test [2] and in test [3] were 80.3 µM, 61.6 µM and 32.1 µM, respectively.

On to `C[C@@H]1CC[C@@]2(OC1)O[C@H]1C[C@H]3[C@@H]4C=CC5=CC(=O)C(OCc6cn(CC(=O)c7ccccc7)nn6)=C[C@]5(C)[C@H]4CC[C@]3(C)[C@H]1[C@@H]2C`, for which the results for the 50% inhibitory concentration (IC50) in test [1], in test [2] and in test [3] were greater than 100 µM, 60.2 µM and 99 µM, respectively.

For the molecule `Cc1ccc(C(=O)Cn2cc(COC3=C[C@@]4(C)C(=CC3=O)C=C[C@H]3[C@@H]5C[C@@H]6O[C@]7(CC[C@@H](C)CO7)[C@@H](C)[C@@H]6[C@@]5(C)CC[C@@H]34)nn2)cc1`, the values for the IC50 in test [1], in test [2] and in test [3] were greater than 100 µM, 76.1 µM and greater than 100 µM, respectively.

For the molecule `COc1ccc(Cn2cc(COC3=C[C@@]4(C)C(=CC3=O)C=C[C@H]3[C@@H]5C[C@@H]6O[C@]7(CC[C@@H](C)CO7)[C@@H](C)[C@@H]6[C@@]5(C)CC[C@@H]34)nn2)cc1`, the IC50 in test [1] is greater than 100 µM; in test [2] it was 41.8 µM; in test [3], 67 µM.

Regarding `CCOC(=O)Cn1cc(COC2=C[C@@]3(C)C(=CC2=O)C=C[C@H]2[C@@H]4C[C@@H]5O[C@]6(CC[C@@H](C)CO6)[C@@H](C)[C@@H]5[C@@]4(C)CC[C@@H]23)nn1`, the IC50 in test [1] was greater than 100 µM; in test [2], 44 µM; in test [3] it was 68.9 µM.

On to `CC(=O)Cn1cc(COC2=C[C@@]3(C)C(=CC2=O)C=C[C@H]2[C@@H]4C[C@@H]5O[C@]6(CC[C@@H](C)CO6)[C@@H](C)[C@@H]5[C@@]4(C)CC[C@@H]23)nn1`, for which the values for the IC50 in test [1], in test [2] and in test [3] were 48.1 µM, 40.2 µM and 11.8 µM, respectively.

Take `C[C@@H]1CC[C@@]2(OC1)O[C@H]1C[C@H]3[C@@H]4C=CC5=CC(=O)C(OCc6cn(Cc7ccc(CN=[N+]=[N-])cc7)nn6)=C[C@]5(C)[C@H]4CC[C@]3(C)[C@H]1[C@@H]2C`: the IC50 in test [1], in test [2] and in test [3] was greater than 100 µM in each case.

For the molecule `C[C@@H]1CC[C@@]2(OC1)O[C@H]1C[C@H]3[C@@H]4C=CC5=CC(=O)C(OCc6cn(-c7ccccc7)nn6)=C[C@]5(C)[C@H]4CC[C@]3(C)[C@H]1[C@@H]2C`, the IC50 in test [1], in test [2] and in test [3] was greater than 100 µM in each case.

As for `C[C@@H]1CC[C@@]2(OC1)O[C@H]1C[C@H]3[C@@H]4C=CC5=CC(=O)C(OCc6cn(CC#N)nn6)=C[C@]5(C)[C@H]4CC[C@]3(C)[C@H]1[C@@H]2C`, the IC50 in test [1], in test [2] and in test [3] was greater than 100 µM in each case.

Take `CC(C)OC1=C[C@@]2(C)C(=CC1=O)C=C[C@H]1[C@@H]3C[C@@H]4O[C@]5(CC[C@@H](C)CO5)[C@@H](C)[C@@H]4[C@@]3(C)CC[C@@H]12`: the IC50 in test [1] is greater than 100 µM; in test [2] it was 61.3 µM; in test [3], 29.3 µM.

As for `CC(C)COC1=C[C@@]2(C)C(=CC1=O)C=C[C@H]1[C@@H]3C[C@@H]4O[C@]5(CC[C@@H](C)CO5)[C@@H](C)[C@@H]4[C@@]3(C)CC[C@@H]12`, the IC50 in test [1] was greater than 100 µM; in test [2], 53.4 µM; in test [3] it was 33.5 µM.

On to `C[C@@H]1CC[C@@]2(OC1)O[C@H]1C[C@H]3[C@@H]4C=CC5=CC(=O)C(OCc6cn(CC(=O)c7cccc(Br)c7)nn6)=C[C@]5(C)[C@H]4CC[C@]3(C)[C@H]1[C@@H]2C`, for which the results for the IC50 in test [1], in test [2] and in test [3] were greater than 100 µM, 88.1 µM and greater than 100 µM, respectively.

In the case of `COc1ccc(C(=O)Cn2cc(COC3=C[C@@]4(C)C(=CC3=O)C=C[C@H]3[C@@H]5C[C@@H]6O[C@]7(CC[C@@H](C)CO7)[C@@H](C)[C@@H]6[C@@]5(C)CC[C@@H]34)nn2)cc1`, the IC50 in test [1], in test [2] and in test [3] was greater than 100 µM throughout.

With `CCOC1=C[C@@]2(C)C(=CC1=O)C=C[C@H]1[C@@H]3C[C@@H]4O[C@]5(CC[C@@H](C)CO5)[C@@H](C)[C@@H]4[C@@]3(C)CC[C@@H]12`, the IC50 in test [1], in test [2] and in test [3] was greater than 100 µM each time.

Consider `C[C@@H]1CC[C@@]2(OC1)O[C@H]1C[C@H]3[C@@H]4C=CC5=CC(=O)C(OCc6cn(CC(=O)c7cccc(O)c7)nn6)=C[C@]5(C)[C@H]4CC[C@]3(C)[C@H]1[C@@H]2C`, for which the IC50 in test [1] was greater than 100 µM; in test [2], 45.6 µM; in test [3], 9.4 µM.

Turning to `C[C@@H]1CC[C@@]2(OC1)O[C@H]1C[C@H]3[C@@H]4C=CC5=CC(=O)C(OCc6cn(CC(=O)c7ccc(O)cc7)nn6)=C[C@]5(C)[C@H]4CC[C@]3(C)[C@H]1[C@@H]2C`, the figures for the IC50 in test [1], in test [2] and in test [3] were greater than 100 µM, 52.8 µM and 98.7 µM, respectively.

For the molecule `C[C@@H]1CC[C@@]2(OC1)O[C@H]1C[C@H]3[C@@H]4C=CC5=CC(=O)C(OCc6cn(Cc7ccccc7)nn6)=C[C@]5(C)[C@H]4CC[C@]3(C)[C@H]1[C@@H]2C`, the IC50 is greater than 100 µM in test [1], 53.4 µM in test [2] and 10.9 µM in test [3].

Consider `CCCCOC1=C[C@@]2(C)C(=CC1=O)C=C[C@H]1[C@@H]3C[C@@H]4O[C@]5(CC[C@@H](C)CO5)[C@@H](C)[C@@H]4[C@@]3(C)CC[C@@H]12`, for which the concentration for half-maximal inhibition (IC50) worked out at 71.6 µM in test [1], 85 µM in test [2] and 39.5 µM in test [3].

As to `C[C@@H]1CC[C@@]2(OC1)O[C@H]1C[C@H]3[C@@H]4C=CC5=CC(=O)C(OCc6cn(CC(=O)c7ccc(Br)cc7)nn6)=C[C@]5(C)[C@H]4CC[C@]3(C)[C@H]1[C@@H]2C`, the IC50 was greater than 100 µM in test [1], 53.7 µM in test [2] and greater than 100 µM in test [3].
